Test results reported in ChEMBL document CHEMBL3421585, “Structure-Based Design of Potent and Selective Inhibitors of the Metabolic Kinase PFKFB3” (J Med Chem, 2015).
pIC50: −log10 of the molar value. In brackets after ≈: the same amount, converted by molar mass.

Columns and labels:
[1] = biological target: 6-phosphofructo-2-kinase/fructose-2,6-bisphosphatase 1 (Homo sapiens, UniProt P16118); assay: Inhibition of recombinant human PFKFB1 using fructose 6 phosphate as substrate assessed as ADP generation after 1 hr by ADP Glo assay
[2] = biological target: 6-phosphofructo-2-kinase/fructose-2,6-bisphosphatase 2 (Homo sapiens, UniProt O60825); assay: Inhibition of recombinant human PFKFB2 using fructose 6 phosphate as substrate assessed as ADP generation after 1 hr by ADP Glo assay
[3] = biological target: T1, 6-phosphofructo-2-kinase/fructose-2,6-bisphosphatase 3 (Homo sapiens, UniProt Q16875); assay: Inhibition of recombinant human PFKFB3 using fructose 6 phosphate as substrate assessed as ADP generation after 1 hr by ADP Glo assay
[4] = Lipophilicity, log D of the compound at pH 7.4; settings: buffer
[5] = biological target: T1, 6-phosphofructo-2-kinase/fructose-2,6-bisphosphatase 3; assay: Inhibition of PFKFB3 in human A549 cells assessed as decrease in lactate secretion after 4 hrs; format: cell-based
In short: (§1)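 A549 cells; fructose-1,6-bisphosphate or lactate production measured.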

A549 = assay: Cytotoxicity against human A549 cells assessed as cell viability after 4 hrs; format: cell-based; settings: a549, 4 h
[6] = biological target: T1, 6-phosphofructo-2-kinase/fructose-2,6-bisphosphatase 3; assay: Inhibition of PFKFB3 in human A549 cells assessed as reduction of fructose-1,6-bisphosphate formation after 4 hrs by MS/MS analysis; format: cell-based; in short: as §1
[7] = Aqueous solubility of the compound at pH 7.4; format: physicochemical; settings: buffer
[8] = Fraction unbound in mouse plasma; format: ADME, cell-free
[9] = Fraction unbound in rat plasma; format: ADME, cell-free
[10] = Fraction unbound in human plasma; format: ADME, cell-free
[11] = Half life in mouse hepatocytes; format: ADME, cell-based, Hepatocyte
[12] = Half life in rat hepatocytes; format: ADME, cell-based, Hepatocyte
[13] = Half life in human hepatocytes; format: ADME, cell-based, Hepatocyte
[14] = Apparent intrinsic permeability in human Caco2 cells at pH 6.5; format: ADME, cell-based; settings: Caco-2, pH 6.5
[15] = Efflux ratio of apparent intrinsic permeability in human Caco2 cells; format: ADME, cell-based; settings: Caco-2
[16] = Oral bioavailability in CD1 mouse at 2.5 uM/kg; format: ADME, organism-based; settings: in vivo
In short: (§2)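 CD1 mice dosed po and iv at 2.5 µMol/kg.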

[17] = Volume of distribution at steady state in CD1 mouse at 2.5 uM/kg, po and iv; format: ADME, organism-based; settings: in vivo, read-out: Vdss; in short: as §2
[18] = Volume of distribution at steady state in Wistar rat at 3.1 uM/kg, po and 2.5 uM/kg, iv; format: ADME, organism-based; settings: in vivo, read-out: Vdss
In short: (§3)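 Male Wistar Han rats, 10-12 weeks old (n=2), given 3.1 µMol/kg po and 2.5 µMol/kg iv in 5% DMSO / 95% Captisol (30% in water).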

[19] = Clearance in CD1 mouse at 2.5 uM/kg, po and iv; format: ADME, organism-based; settings: in vivo; in short: as §2
[20] = Clearance in Wistar rat at 3.1 uM/kg, po and […] uM/kg, iv; format: ADME, organism-based; settings: in vivo
[21] = Half life in CD1 mouse at 2.5 uM/kg, iv; format: ADME, organism-based; settings: in vivo; in short: as §2
[22] = Half life in Wistar rat at 2.5 uM/kg, iv; format: ADME, organism-based; settings: in vivo; in short: as §3
[23] = AUC in nude mouse at 124 umol/kg; format: ADME, organism-based; settings: plasma
[24] = Cmax in nude mouse at 124 umol/kg; format: ADME, organism-based; parameters: dose 124 umol/kg; settings: in vivo
Homo sapiens = species: Homo sapiens; assay: Selectivity ratio of IC50 for recombinant human PFKFB2 to IC50 for recombinant human PFKFB3
In short: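 Ratio of the PFKFB2 enzyme IC50 to the PFKFB3 enzyme IC50. Each IC50 is the mean of at least two independent measurements, reported in micromolar, with SEM ±0.2 log units.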

Chain of 6-phosphofructo-2-kinase/fructose-2,6-bisphosphatase 2 (O60825 whole entry): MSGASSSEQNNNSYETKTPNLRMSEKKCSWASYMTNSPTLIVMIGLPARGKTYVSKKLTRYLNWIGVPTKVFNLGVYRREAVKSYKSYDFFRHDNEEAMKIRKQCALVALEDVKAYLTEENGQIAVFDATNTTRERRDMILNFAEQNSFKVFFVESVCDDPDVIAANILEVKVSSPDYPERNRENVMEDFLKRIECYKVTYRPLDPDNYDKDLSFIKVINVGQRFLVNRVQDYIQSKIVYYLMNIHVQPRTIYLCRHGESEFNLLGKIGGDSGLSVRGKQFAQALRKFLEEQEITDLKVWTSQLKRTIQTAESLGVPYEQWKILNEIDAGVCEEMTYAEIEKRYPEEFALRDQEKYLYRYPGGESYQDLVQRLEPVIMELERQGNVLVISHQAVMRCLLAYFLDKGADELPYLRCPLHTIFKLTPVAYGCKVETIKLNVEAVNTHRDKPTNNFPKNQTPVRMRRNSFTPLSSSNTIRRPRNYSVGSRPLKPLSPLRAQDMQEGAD
Chain of 6-phosphofructo-2-kinase/fructose-2,6-bisphosphatase 1 (P16118 whole entry): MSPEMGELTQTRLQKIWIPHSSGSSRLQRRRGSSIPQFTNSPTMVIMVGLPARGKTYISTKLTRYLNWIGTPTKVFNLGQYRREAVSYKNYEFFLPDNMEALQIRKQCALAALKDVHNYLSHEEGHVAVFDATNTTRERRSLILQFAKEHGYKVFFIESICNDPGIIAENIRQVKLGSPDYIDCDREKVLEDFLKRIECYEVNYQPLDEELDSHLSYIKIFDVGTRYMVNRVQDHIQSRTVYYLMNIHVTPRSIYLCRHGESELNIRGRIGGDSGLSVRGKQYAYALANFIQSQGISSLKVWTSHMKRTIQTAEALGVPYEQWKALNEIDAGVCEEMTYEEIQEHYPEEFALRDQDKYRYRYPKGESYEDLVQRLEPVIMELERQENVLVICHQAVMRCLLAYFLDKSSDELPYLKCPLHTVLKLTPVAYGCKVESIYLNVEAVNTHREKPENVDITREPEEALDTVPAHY
T1 sequence (Q16875 whole entry): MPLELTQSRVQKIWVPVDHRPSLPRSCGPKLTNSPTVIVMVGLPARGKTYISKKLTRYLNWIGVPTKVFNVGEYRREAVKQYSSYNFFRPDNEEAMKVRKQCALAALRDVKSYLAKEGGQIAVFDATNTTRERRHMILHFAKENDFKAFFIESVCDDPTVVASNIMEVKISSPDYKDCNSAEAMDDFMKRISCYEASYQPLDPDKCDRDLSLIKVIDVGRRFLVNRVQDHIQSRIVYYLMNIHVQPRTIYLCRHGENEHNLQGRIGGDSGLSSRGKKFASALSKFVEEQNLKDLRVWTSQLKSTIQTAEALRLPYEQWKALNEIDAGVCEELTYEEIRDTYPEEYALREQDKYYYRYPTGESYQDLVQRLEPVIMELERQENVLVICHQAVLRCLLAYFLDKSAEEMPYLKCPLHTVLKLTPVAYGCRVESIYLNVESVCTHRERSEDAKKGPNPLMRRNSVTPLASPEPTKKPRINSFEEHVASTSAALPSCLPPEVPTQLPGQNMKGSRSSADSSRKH

pIC50 [1] | pIC50 [2] | pIC50 [3] | logD [4] | pIC50 [5] | pIC50 [6] | Compound | other results
5.74 | 6.73 | 7.70 | 3.9 | 5.16 |  | N#Cc1cn(Cc2ccccc2)c2ccc(Oc3ccc(NC(=O)[C@@H]4CCCN4)cc3)cc12 | Activity (A549): Toxic
5.95 | 6.80 | 7.96 | 2.8 | < 4.52 | 6.55 | Cc1noc(C)c1Cn1cc(C#N)c2cc(Oc3ccc(NC(=O)[C@@H]4CCCN4)cc3)ccc21 | 
4.60 | 5.04 | 6.29 | 2 | < 4.52 | < 4.52 | CCn1c(N)c(C#N)c2cc(Oc3ccc(NC(=O)CN)cc3)ccc21 | 
5.60 | 5.16 | 6.46 | 0.5 | < 4.52 | < 4.52 | CN(C)C(=O)Cn1c(N)c(C#N)c2cc(Oc3ccc(NC(=O)CN)cc3)ccc21 | 
4.62 | < 4.00 | < 4.00 | 2.8 |  |  | CC(=O)Nc1ccc(Oc2ccc3[nH]c(N)c(C#N)c3c2)cc1 | 
5.46 | 6.37 | 7.32 | 2.8 | < 4.52 | 6.20 | N#Cc1cn(CC2CCOCC2)c2ccc(Oc3ccc(NC(=O)[C@@H]4CCCN4)cc3)cc12 | 
4.77 | 5.63 | 6.95 | 1.4 | < 4.52 | 4.85 | CNC(=O)Cn1cc(C#N)c2cc(Oc3ccc(NC(=O)[C@@H]4CCCN4)cc3)ccc21 | 
4.29 | 4.57 | 6.24 | 1.9 | < 4.52 | < 4.52 | N#Cc1c(N)[nH]c2ccc(Oc3ccc(NC(=O)[C@@H](N)CO)cc3)cc12 | 
4.56 | 5.45 | 6.94 | 2.3 | < 4.52 | < 4.52 | Cn1cc(-c2c[nH]c3ccc(Oc4ccc(NC(=O)[C@@H]5CCCN5)cc4)cc23)cn1 | 
4.69 | 4.60 | 6.08 | 2.7 | < 4.52 |  | CCn1cc(C#N)c2cc(Oc3ccc(NC(=O)CNC)cc3)ccc21 | 
4.42 | 4.68 | 6.09 | 1.9 | < 4.52 |  | Cn1c(N)c(C#N)c2cc(Oc3ccc(NC(=O)CN)cc3)ccc21 | 
4.66 | 5.74 | 6.95 | 2.9 | 4.92 | 5.52 | CCn1cc(C#N)c2cc(Oc3ccc(NC(=O)[C@@H]4CCCN4)cc3)ccc21 | Activity (A549): Non-toxic
6.15 | 6.97 | 8.10 | 3 | 5.66 | 6.85 | CN1Cc2cc(-n3cc(C#N)c4cc(Oc5ccc(NC(=O)[C@@H]6CCCN6)cc5)ccc43)ccc2C1=O | Activity (A549): Non-toxic
4.06 | 4.66 | 5.66 | 2.7 | < 4.52 |  | CCn1cc(C#N)c2cc(Oc3ccc(NC(=O)[C@@H]4CCCCN4)cc3)ccc21 | 
4.14 | 4.12 | 4.64 | 1.9 | < 4.52 |  | CCn1cc(C#N)c2cc(Oc3ccc(N(C)C(=O)[C@@H]4CCCN4)cc3)ccc21 | 
< 4.00 | 4.27 | 5.63 | 1.6 |  |  | N#Cc1c(N)[nH]c2ccc(Oc3ccc(NC(=O)CN)cc3)cc12 | 
4.44 | 5.21 | 5.80 | 2.7 | < 4.52 |  | CC(C)Cn1cc(C#N)c2cc(Nc3ccc(NC(=O)[C@@H]4CCCN4)cc3)ccc21 | 
 |  | < 4.00 |  |  |  | O=C(/C=C/c1cccnc1)c1ccncc1 | 
< 4.00 | < 4.00 | 4.15 | 2.8 | < 4.52 |  | CCn1cc(C#N)c2cc(Oc3ccc(NC(=O)[C@H]4CCCN4)cc3)ccc21 | 

pIC50 [1] | pIC50 [2] | pIC50 [3] | logD [4] | pIC50 [5] | pIC50 [6] | Compound | other results
6.72 | 7.60 | 8.52 |  |  | 7.17 | Cc1noc(C)c1Cn1nc(C#N)c2cc(Oc3ccc(NC(=O)[C@@H]4CCCN4)cc3)ccc21 | 
5.58 | 5.83 | 6.98 | 2.9 | 4.90 | < 4.52 | N#Cc1c(N)n(Cc2ccccc2)c2ccc(Oc3ccc(NC(=O)CN)cc3)cc12 | Activity (A549): Toxic
5.30 | 6.85 | 7.12 | 3.8 | 4.86 | < 4.52 | CC(C)Cn1cc(C#N)c2cc(N(C)c3ccc(NC(=O)[C@@H]4CCCN4)cc3)ccc21 | Activity (A549): Toxic
5.78 | 6.72 | 6.95 | > 4.3 | 4.85 |  | CC(C)Cn1cc(C#N)c2cc(Sc3ccc(NC(=O)[C@@H]4CCCN4)cc3)ccc21 | Activity (A549): Toxic
5.50 | 5.60 | 6.75 | 3.2 | 4.79 | < 4.52 | CC(C)Cn1c(N)c(C#N)c2cc(Oc3ccc(NC(=O)CN)cc3)ccc21 | Activity (A549): Toxic
4.74 | 4.64 | 6.25 | 2.5 | < 4.52 |  | CCn1cc(C#N)c2cc(Oc3ccc(NC(=O)CN)cc3)ccc21 | 
< 4.00 | 4.63 | 6.27 |  | < 4.52 |  | CCn1cc(C#N)c2cc(Oc3ccc(NC(=O)[C@@H]4CCC(=O)N4)cc3)ccc21 | 
5.69 | 6.42 | 7.64 | 3.5 | 5.24 | 6.46 | CC(C)Cn1cc(C#N)c2cc(Oc3ccc(NC(=O)[C@@H]4CCCN4)cc3)ccc21 | solubility [7]: 48 µM (≈ 19.3 µg/mL); fraction unbound [8]: 0.0164; fraction unbound [9]: < 0.0003; fraction unbound [10]: 0.0033; half-life [11]: 21 min; half-life [12]: 21 min; half-life [13]: 28 min; Papp [14]: 13.4 ×10⁻⁶ cm/s; efflux ratio [15]: 4.6; bioavailability at […] [16]: 42%; Vd at […] [17]: 3.3 L/kg; Vd [18]: 0.4 L/kg; clearance at […] [19]: 38 mL/min/kg; clearance [20]: 2 mL/min/kg; half-life at […] [21]: 84 min; half-life at […] [22]: 204 min; Activity (A549): Toxic; AUC [23]: 259 µM·h; Cmax [24]: 35 µM; Ratio IC50 (Homo sapiens): 17
4.27 | < 4.00 | 6.59 | 2.1 | < 4.52 | 5.13 | CN(C)CCn1cc(C#N)c2cc(Oc3ccc(NC(=O)[C@@H]4CCCN4)cc3)ccc21 | 
6.53 | 7.82 | 8.40 | 3.6 | 4.81 | 6.53 | CC(C)Cn1nc(C#N)c2cc(Oc3ccc(NC(=O)[C@@H]4CCCN4)cc3)ccc21 | Activity (A549): Toxic; Ratio IC50 (Homo sapiens): 4
5.23 | 5.84 | 6.70 | 3.9 | < 4.52 | < 4.52 | CC(C)Cn1cc(C#N)c2cc(Cc3ccc(NC(=O)[C@@H]4CCCN4)cc3)ccc21 | 
4.21 | < 4.00 | < 4.00 | 1.6 |  |  | N#Cc1c(N)[nH]c2ccc(Oc3ccc(NC(=O)[C@H](N)CO)cc3)cc12 | 
4.42 | 4.20 | 5.70 | 2.1 |  |  | N#Cc1c[nH]c2ccc(Oc3ccc(NC(=O)CN)cc3)cc12 | 
5.43 |  | 7.07 |  | 4.71 |  | CCn1cc(C#N)c2cc(Oc3ccc(NC(=O)[C@@H]4CCN4)cc3)ccc21 | 
6.49 | < 4.00 | 4.42 | 2.9 | 4.61 | < 4.52 | CC(C)Cn1cc(C#N)c2cc(S(=O)(=O)c3ccc(NC(=O)[C@@H]4CCCN4)cc3)ccc21 | 
5.63 | 6.09 | 7.68 | 1.9 | 5.01 | 6.01 | Cn1cc(-c2cn(C)c3ccc(Oc4ccc(NC(=O)[C@@H]5CCCN5)cc4)cc23)cn1 | Activity (A549): Non-toxic
5.71 | 6.43 | 7.57 | > 4.3 | 5.06 |  | N#Cc1cn(-c2ccccc2)c2ccc(Oc3ccc(NC(=O)[C@@H]4CCCN4)cc3)cc12 | Activity (A549): Toxic
4.20 | 4.12 | 5.01 |  | < 4.52 |  | CCn1cc(C#N)c2cc(Oc3ccc(NC(=O)CN(C)C)cc3)ccc21 | 
